Where a chain is given by its changes, count along the chain named.
Assays:
Details in all cases: stereoisomer not certain
[1] = target: T1, OR52N4 (Homo sapiens) (UniProt Q8NGI2)
T1 sequence (whole entry): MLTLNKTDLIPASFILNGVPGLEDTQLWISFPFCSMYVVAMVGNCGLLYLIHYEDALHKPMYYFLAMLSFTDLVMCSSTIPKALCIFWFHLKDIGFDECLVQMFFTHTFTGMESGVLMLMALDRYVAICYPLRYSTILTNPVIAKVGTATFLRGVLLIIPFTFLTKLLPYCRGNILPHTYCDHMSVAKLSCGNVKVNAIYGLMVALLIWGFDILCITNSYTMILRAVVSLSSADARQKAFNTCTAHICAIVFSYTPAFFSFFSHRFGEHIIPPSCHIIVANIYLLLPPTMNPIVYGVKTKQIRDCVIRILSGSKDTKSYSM
Outline: (§1)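 Transient luciferase assays in mammalian cell lines were common, though methods varied by source. The values come from published papers and their supplementary material, with extra details from the original authors when needed. Responsive refers to a measured signal the original authors judged statistically different from baseline, and non-responsive (inactive) to the remainder.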

[2] = target: T2, OR52N5 (Homo sapiens) (UniProt Q8NH56)
T2 sequence (whole entry): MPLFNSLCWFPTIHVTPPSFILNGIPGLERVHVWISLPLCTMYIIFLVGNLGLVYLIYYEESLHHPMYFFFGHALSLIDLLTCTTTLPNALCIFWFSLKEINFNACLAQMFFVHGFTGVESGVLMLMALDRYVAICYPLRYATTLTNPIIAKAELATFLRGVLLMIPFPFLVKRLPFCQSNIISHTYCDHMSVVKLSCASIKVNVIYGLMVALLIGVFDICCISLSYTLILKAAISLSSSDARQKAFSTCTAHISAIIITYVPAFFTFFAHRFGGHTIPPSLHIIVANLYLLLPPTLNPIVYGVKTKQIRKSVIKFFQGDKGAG
Outline: as §1

[3] = target: T3, OR52R1 (Homo sapiens) (UniProt Q8NGF1)
T3 sequence (whole entry): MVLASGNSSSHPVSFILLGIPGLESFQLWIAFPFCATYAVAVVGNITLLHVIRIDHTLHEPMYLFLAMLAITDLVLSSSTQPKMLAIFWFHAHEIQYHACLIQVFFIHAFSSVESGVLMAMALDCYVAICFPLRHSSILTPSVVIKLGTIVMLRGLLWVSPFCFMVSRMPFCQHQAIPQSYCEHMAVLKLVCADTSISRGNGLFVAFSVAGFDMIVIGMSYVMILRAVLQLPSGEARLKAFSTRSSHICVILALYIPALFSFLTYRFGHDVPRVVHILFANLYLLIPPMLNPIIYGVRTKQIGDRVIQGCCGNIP
Outline: as §1

[4] = target: T4, OR52W1 (Homo sapiens) (UniProt Q6IF63)
T4 sequence (whole entry): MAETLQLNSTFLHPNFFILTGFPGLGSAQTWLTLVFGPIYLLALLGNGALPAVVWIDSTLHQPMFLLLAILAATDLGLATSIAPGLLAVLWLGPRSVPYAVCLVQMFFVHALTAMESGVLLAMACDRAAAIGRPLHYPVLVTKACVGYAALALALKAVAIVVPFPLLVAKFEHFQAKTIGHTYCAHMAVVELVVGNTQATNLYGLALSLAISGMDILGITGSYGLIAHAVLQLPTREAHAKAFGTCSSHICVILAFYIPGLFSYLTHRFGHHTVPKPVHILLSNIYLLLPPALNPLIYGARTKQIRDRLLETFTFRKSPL
Outline: as §1

[5] = target: T5, OR56A1 (Homo sapiens) (UniProt Q8NGH5)
T5 sequence (whole entry): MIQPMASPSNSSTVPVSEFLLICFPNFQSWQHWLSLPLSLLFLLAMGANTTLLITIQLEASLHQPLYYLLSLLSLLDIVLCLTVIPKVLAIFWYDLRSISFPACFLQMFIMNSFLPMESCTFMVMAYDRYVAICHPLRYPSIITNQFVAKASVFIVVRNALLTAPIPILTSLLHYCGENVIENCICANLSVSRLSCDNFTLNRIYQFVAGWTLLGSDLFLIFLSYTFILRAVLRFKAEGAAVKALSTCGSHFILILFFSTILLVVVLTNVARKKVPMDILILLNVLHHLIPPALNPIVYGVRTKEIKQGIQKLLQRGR
Outline: as §1

[6] = target: T6, OR56A3 (Homo sapiens) (UniProt Q8NH54)
T6 sequence (whole entry): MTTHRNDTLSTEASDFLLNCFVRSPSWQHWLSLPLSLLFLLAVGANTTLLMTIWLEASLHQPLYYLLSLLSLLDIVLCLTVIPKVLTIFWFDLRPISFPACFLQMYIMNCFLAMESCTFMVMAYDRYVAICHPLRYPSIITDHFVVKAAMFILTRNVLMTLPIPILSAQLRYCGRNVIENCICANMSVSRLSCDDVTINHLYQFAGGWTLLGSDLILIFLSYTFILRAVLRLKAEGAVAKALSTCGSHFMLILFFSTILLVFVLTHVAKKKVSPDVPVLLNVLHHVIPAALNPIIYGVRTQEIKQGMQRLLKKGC
Outline: as §1

[7] = target: T7, OR56A5 (Homo sapiens) (UniProt P0C7T3)
T7 sequence (whole entry): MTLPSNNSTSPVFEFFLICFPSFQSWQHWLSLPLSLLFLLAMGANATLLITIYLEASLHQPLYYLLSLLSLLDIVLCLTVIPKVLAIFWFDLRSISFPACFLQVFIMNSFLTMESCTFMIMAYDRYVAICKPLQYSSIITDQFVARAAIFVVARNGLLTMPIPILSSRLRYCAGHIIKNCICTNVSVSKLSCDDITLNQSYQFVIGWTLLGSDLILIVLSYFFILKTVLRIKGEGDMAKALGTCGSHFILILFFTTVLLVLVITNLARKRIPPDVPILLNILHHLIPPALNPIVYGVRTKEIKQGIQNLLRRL
Outline: as §1

[8] = target: T8, OR56B1 (Homo sapiens) (UniProt Q8NGI3)
T8 sequence (whole entry): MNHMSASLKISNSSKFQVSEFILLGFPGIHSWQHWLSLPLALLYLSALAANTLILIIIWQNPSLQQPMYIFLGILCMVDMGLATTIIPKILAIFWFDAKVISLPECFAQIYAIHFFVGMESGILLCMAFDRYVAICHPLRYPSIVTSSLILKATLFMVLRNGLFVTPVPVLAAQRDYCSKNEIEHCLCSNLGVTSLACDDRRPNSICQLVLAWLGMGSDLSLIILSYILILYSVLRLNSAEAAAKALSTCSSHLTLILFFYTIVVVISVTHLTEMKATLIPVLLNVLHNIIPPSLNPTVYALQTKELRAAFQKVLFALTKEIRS
Outline: as §1

[9] = target: T9, OR56B4 (Homo sapiens) (UniProt Q8NH76)
T9 sequence (whole entry): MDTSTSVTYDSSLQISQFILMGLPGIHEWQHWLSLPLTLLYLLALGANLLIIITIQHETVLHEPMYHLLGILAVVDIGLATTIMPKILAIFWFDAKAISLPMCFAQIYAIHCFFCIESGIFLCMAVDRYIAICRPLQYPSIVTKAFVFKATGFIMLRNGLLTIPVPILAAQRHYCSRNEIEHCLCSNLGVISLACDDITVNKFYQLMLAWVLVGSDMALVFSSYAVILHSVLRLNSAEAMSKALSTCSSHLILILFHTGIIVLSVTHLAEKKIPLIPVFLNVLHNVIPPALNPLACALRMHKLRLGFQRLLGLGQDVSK
Outline: as §1

[10] = target: T10, OR5A1 (Homo sapiens) (UniProt Q8NGJ0)
T10 sequence (whole entry): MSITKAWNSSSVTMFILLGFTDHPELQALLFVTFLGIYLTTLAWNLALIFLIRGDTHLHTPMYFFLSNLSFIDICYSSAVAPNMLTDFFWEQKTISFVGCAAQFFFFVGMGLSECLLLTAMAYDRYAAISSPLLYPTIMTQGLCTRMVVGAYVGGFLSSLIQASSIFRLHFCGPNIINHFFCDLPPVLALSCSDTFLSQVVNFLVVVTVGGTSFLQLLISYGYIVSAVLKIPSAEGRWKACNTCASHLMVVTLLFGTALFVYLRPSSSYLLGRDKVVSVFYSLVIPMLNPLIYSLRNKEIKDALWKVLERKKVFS
Outline: as §1

[11] = test system: T11, OR5A1 D183N
T11 sequence (whole entry): T10 sequence (whole entry) with D183N
Outline: as §1

[12] = target: T12, OR5A2 (Homo sapiens) (UniProt Q8NGI9)
T12 sequence (whole entry): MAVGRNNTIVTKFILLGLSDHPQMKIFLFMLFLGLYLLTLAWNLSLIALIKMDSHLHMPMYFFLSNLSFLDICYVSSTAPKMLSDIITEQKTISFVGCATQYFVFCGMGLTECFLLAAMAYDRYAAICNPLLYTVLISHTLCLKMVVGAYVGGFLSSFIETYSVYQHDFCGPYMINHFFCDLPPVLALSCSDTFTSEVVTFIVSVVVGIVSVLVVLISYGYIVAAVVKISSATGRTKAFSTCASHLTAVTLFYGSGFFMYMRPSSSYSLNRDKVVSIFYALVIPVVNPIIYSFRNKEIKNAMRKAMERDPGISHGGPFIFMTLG
Outline: as §1

[13] = target: T13, OR5AC2 (Homo sapiens) (UniProt Q9NZP5)
T13 sequence (whole entry): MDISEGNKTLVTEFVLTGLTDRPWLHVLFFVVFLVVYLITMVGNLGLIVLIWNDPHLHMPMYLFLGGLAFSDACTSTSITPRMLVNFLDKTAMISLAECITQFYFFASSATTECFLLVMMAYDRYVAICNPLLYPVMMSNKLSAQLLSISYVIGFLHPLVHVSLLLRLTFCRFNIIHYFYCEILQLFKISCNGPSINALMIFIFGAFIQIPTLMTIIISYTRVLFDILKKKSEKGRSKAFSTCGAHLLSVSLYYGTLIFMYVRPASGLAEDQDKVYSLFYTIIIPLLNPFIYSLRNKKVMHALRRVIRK
Outline: as §1

[14] = target: T14, OR5AK2 (Homo sapiens) (UniProt Q8NH90)
T14 sequence (whole entry): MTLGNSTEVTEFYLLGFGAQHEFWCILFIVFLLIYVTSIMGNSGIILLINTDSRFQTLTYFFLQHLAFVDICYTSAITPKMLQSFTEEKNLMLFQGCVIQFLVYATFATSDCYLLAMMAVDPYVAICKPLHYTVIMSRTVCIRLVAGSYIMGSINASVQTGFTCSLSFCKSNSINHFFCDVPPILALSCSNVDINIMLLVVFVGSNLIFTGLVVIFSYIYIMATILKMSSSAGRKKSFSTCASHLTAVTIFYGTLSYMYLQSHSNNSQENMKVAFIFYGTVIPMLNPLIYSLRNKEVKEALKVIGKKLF
Outline: as §1

[15] = target: T15, OR5AN1 (Homo sapiens) (UniProt Q8NGI8)
T15 sequence (whole entry): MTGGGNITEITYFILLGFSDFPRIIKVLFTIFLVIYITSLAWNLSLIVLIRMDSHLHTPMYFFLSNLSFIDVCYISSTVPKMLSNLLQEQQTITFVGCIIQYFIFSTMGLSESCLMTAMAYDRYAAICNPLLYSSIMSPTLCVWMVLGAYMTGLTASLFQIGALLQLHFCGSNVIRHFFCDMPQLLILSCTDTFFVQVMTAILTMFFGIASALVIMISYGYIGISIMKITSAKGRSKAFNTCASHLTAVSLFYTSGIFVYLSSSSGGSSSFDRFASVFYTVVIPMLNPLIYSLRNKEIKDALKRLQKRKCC
Outline: as §1

[16] = target: T16, OR5AP2 (Homo sapiens) (UniProt Q8NGF4)
T16 sequence (whole entry): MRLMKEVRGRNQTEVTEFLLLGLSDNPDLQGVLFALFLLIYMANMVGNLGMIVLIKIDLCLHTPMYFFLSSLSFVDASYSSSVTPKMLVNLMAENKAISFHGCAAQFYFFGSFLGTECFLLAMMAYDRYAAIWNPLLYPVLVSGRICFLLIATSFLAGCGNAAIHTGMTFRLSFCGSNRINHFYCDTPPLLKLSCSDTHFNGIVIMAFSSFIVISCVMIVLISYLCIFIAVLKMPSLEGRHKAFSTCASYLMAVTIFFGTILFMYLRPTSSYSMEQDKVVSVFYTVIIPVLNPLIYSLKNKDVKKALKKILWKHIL
Outline: as §1

Measured: odorant receptor agonist call

Cc1cnc(C)c(C)n1
inactive: all assays above
